Experimental data taken from ChEMBL document CHEMBL1153707 (Eur J Med Chem, 2010).
pIC50: −log10 of the molar value.

Columns and labels:
[1] = biological target: Glycogen synthase kinase-3 (Homo sapiens, UniProt P49840+P49841); test: Inhibition of human GSK3alpha/ GSK3-beta; type: protein assay
[2] = biological target: Casein kinase I isoform alpha/subunit beta (Homo sapiens, UniProt P48729+P67870); test: Inhibition of human CK1-alpha/CK2beta; type: protein-complex assay
[3] = biological target: Cyclin-dependent kinase 5/CDK5 activator 1 (Homo sapiens, UniProt Q00535); test: Inhibition of human CDK5/p25; type: protein-complex assay
Procedure, shortened: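 CDK5/p25 kinase activity measured with 15 ATP and histone H1 as protein substrate; IC50 derived from dose-response curves.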

[4] = test system: SF-268; test: Cytotoxicity against human SF268 cells; type: functional

Casein kinase I isoform alpha/subunit beta, sequence (P67870 whole entry, canonical isoform): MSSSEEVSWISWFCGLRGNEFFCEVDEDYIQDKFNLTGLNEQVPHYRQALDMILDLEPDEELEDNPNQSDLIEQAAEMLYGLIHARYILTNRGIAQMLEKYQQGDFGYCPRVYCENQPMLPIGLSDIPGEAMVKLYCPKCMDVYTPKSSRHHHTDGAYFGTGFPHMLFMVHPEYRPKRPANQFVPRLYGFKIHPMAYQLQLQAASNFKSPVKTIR
Casein kinase I isoform alpha/subunit beta, sequence (P48729 whole entry, canonical isoform): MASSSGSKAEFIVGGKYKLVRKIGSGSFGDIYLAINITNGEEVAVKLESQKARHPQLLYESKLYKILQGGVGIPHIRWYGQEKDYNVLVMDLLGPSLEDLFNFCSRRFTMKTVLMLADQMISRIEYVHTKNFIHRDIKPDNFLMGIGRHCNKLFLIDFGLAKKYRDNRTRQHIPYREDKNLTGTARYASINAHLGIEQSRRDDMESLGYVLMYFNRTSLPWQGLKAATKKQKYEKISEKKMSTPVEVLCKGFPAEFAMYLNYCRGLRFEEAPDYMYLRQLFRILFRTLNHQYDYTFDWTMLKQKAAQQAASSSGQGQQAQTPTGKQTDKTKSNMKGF
Cyclin-dependent kinase 5/CDK5 activator 1, sequence (Q00535 whole entry): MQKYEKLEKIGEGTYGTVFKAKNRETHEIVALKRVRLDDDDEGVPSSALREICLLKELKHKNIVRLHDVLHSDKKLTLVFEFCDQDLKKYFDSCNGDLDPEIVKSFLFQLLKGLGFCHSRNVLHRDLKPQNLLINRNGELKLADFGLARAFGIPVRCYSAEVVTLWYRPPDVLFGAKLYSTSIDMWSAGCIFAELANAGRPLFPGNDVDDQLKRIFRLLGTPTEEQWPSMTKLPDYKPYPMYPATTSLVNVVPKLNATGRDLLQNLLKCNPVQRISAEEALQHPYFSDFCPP
Cyclin-dependent kinase 5/CDK5 activator 1, sequence (Q15078 whole entry, further chain): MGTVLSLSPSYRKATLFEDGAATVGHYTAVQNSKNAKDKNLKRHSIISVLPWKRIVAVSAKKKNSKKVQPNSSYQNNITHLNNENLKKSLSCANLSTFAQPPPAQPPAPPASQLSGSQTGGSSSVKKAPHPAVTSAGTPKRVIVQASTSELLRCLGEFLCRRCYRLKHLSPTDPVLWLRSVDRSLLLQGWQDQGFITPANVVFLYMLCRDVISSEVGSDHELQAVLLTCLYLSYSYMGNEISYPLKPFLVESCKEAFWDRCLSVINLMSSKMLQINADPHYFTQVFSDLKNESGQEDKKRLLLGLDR

SMILES	IC50 [1]	pIC50 [2]	pIC50 [3]	GI50 [4]
CN1C(=O)/C(=C/c2ccc3c(c2)OCO3)N=C1NCCNCc1ccc(Cl)cc1	> 100 µM	< 4.00	< 4.00	–
COc1cc(/C=N/CCNC2=N/C(=C\c3ccc4c(c3)OCO4)C(=O)N2C)cc(OC)c1OC	> 100 µM	< 4.00	< 4.00	–
CN1C(=O)/C(=C/c2ccc3c(c2)OCO3)N=C1NCCNCc1ccc2c(c1)OCC2	> 10 µM	< 4.00	< 4.00	–
CN1C(=O)/C(=C/c2ccc3c(c2)OCO3)N=C1NCCNCc1ccc2c(c1)OCCO2	> 10 µM	< 4.00	< 4.00	–
COc1ccc(CNCCNC2=N/C(=C\c3ccc4c(c3)OCO4)C(=O)N2C)cc1	> 10 µM	< 4.00	< 4.00	–
CN1C(=O)/C(=C/c2ccc3c(c2)OCO3)N=C1NCCNCc1ccc([N+](=O)[O-])cc1	> 100 µM	< 4.00	< 4.00	–
COc1cc(CNCCNC2=N/C(=C\c3ccc4c(c3)OCO4)C(=O)N2C)cc(OC)c1OC	> 100 µM	< 4.00	< 4.00	–
CN1C(=O)/C(=C/c2ccc3c(c2)OCO3)N=C1NCCN.Cl	1.4 µM	< 4.00	< 4.00	–
CN1C(=O)/C(=C/c2ccc3c(c2)OCO3)N=C1NCCNCc1ccccc1	> 10 µM	< 4.00	< 4.00	–
CN1C(=O)/C(=C/c2ccc3c(c2)OCO3)N=C1N [LEUCETTAMINE B]	15 µM	< 4.00	–	–
COc1cc(/C=C2\N=C(N)NC2=O)ccc1O [POLYANDROCARPAMINE A]	–	–	–	65 µM

Now from value to molecule, other results behind:

IC50 [1]	pIC50 [2]	pIC50 [3]	SMILES	GI50 [4]
15 µM	< 4.00	< 4.00	CN1C(=O)/C(=C/c2ccc3c(c2)OCO3)N=C1NCC/N=C/c1ccc2c(c1)OCC2	–
> 100 µM	< 4.00	< 4.00	CN1C(=O)/C(=C/c2ccc3c(c2)OCO3)N=C1NCC/N=C/c1ccc(Cl)cc1	–
7 µM	< 4.00	< 4.00	CN1C(=O)/C(=C/c2ccc3c(c2)OCO3)N=C1NCC/N=C/c1ccccc1	–
38 µM	< 4.00	< 4.00	CN1C(=O)/C(=C/c2ccc3c(c2)OCO3)N=C1NCC/N=C/c1ccc2c(c1)OCCO2	–
7.3 µM	< 4.00	< 4.00	COc1ccc(/C=N/CCNC2=N/C(=C\c3ccc4c(c3)OCO4)C(=O)N2C)cc1	–
> 100 µM	< 4.00	< 4.00	CN1C(=O)/C(=C/c2ccc3c(c2)OCO3)N=C1NCC/N=C/c1ccc([N+](=O)[O-])cc1	–
0.86 µM	< 4.00	< 4.00	CN1C(=O)/C(=C/c2ccc3c(c2)OCO3)N=C1NCC/N=C/c1ccc2c(c1)OCO2	–
> 10 µM	< 4.00	< 4.00	CN1C(=O)/C(=C/c2ccc3c(c2)OCO3)N=C1NCCNCc1ccc2c(c1)OCO2	–
